# Where “and” joins values, the source holds several entries; their conditions need not be identical. Equal entries are not always repeated. Structures can show the parent of a compound that is named as a salt. Where two headings read alike, the source gives them in different places.
# How the values were obtained:
# [1] = target: hα3β4 AChR ([3H]ibogaine sites) (Homo sapiens, UniProt P30926+P32297); test: [3H]ibogaine competition binding to hα3β4 AChR membranes from HEK293-hα3β4 cells
# α3β4 and α4β2 AChRs = settings: 20 μM; ref Glick et al., 2002a; cited from earlier work
# hα4β2 AChR = hα4β2 AChR (Homo sapiens, UniProt P17787+P43681); assay type: cell-based; settings: for hα4β2/hα3β4 IC50 ratio (selectivity): ratio using hα3β4 data of Arias et al., 2015; for IC50: read-out: IC50 (inhibitory potency)
# hα7 AChR = hα7 AChR (Homo sapiens, UniProt P36544); assay type: cell-based; settings: for hα7/hα3β4 IC50 ratio (selectivity): ratio using hα3β4 data of Arias et al., 2015
# [2] = tested on: MHb (VI) neurons (endogenous α3β4* AChRs); test: Patch-clamp recording of ACh-evoked currents from MHb; assay type: cell-based, mouse; settings: for Reversibility of inhibition of ACh-evoked currents after washing: 180 μM, washing 13 min ((±)-18-MC) or 10 min ((+)-catharanthine); for IC50: read-out: IC50 (inhibitory potency on ACh-evoked currents), 100 μM ACh puffs, MHb (VI) neurons, single exponential fit
# Method in brief: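 Male C57BL/6J mice, 8–24 weeks. Coronal 250 μm slices through the medial habenula, recovered in oxygenated solution at 33 °C for 12 min. Neurons visualised by IR/DIC. Internal solution contained 2 mM QX-314. ACh (100 μM) puffed for 250 ms at 12 psi, with 1 μM atropine in the superfusate. Test compound at 0.07–180 μM; peak amplitudes measured before and after washout. Nonlinear least-squares fit gave IC50.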
# α1β1γδ AChR = test: Selectivity for hα3β4 over α1β1γδ AChRs; assay type: cell-based, human; settings: ref Arias et al., 2011
# hα3β4 AChR = settings: read-out: IC50 at hα3β4 AChRs; HEK293-hα3β4 cells; ref Arias et al., 2015; cited from earlier work
# [3] = ref Zhang et al., 2002; Maissonneuve and Glick, 2003; cited from earlier work
# [4] = hα7, inhibition of 1.0 μM (±)-epibatidine-induced Ca2+ influx
# hα7 AChR, sequence (P36544 23-502): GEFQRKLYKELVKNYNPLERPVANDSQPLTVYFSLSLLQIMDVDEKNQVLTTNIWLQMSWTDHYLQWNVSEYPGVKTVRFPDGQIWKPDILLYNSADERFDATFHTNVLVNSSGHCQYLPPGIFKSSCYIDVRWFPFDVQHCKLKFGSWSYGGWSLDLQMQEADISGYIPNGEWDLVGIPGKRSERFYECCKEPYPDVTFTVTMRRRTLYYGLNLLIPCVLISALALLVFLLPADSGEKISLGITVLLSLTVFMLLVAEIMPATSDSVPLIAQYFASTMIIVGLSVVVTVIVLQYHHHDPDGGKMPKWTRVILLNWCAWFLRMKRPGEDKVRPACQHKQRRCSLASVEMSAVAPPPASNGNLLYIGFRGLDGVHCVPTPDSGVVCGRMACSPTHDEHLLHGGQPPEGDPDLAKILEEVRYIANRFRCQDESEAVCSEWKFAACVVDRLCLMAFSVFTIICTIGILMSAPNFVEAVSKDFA
# hα4β2 AChR, sequence (P17787 26-502): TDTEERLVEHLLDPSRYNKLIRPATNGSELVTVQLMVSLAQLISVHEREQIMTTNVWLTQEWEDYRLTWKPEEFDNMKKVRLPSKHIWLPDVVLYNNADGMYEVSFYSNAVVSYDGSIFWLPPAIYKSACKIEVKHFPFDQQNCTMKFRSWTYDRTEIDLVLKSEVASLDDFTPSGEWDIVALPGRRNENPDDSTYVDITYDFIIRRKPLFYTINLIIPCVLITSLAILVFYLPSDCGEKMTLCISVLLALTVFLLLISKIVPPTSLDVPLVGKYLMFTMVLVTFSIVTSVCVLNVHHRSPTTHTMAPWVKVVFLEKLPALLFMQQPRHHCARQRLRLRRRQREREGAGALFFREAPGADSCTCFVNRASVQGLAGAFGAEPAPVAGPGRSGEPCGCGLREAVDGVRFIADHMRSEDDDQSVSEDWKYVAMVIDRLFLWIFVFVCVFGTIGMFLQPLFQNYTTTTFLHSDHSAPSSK
# hα4β2 AChR, sequence (P43681 29-627): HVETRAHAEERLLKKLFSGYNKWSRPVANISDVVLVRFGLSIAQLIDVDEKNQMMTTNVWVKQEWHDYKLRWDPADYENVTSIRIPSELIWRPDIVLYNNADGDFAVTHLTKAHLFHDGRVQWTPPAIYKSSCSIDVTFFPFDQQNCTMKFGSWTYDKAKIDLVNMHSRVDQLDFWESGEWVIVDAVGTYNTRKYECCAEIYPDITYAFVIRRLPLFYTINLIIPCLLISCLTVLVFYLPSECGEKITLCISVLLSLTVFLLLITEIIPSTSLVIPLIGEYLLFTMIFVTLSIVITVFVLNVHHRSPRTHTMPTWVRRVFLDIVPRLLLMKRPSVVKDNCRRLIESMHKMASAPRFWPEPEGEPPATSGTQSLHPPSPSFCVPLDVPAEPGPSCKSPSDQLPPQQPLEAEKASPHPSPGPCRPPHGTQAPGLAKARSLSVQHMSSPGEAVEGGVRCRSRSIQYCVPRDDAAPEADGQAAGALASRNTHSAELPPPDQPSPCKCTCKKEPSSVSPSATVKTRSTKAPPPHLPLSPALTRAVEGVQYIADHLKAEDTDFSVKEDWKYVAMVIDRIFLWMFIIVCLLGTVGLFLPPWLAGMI
# hα3β4 AChR ([3H]ibogaine sites), sequence (P32297 32-505): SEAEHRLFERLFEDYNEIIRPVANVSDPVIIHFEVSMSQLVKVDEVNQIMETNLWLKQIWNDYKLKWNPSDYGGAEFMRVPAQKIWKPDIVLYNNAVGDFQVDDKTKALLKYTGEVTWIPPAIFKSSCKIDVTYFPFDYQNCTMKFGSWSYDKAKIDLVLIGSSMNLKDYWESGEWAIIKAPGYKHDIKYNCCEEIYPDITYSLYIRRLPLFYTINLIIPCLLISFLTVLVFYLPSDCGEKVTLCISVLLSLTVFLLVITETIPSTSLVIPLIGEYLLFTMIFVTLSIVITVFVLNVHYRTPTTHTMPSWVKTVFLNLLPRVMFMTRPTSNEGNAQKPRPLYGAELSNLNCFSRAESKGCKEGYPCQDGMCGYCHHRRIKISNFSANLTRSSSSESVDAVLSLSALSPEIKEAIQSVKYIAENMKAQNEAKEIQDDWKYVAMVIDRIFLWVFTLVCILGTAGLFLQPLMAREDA
# hα3β4 AChR ([3H]ibogaine sites), sequence (P30926 22-498): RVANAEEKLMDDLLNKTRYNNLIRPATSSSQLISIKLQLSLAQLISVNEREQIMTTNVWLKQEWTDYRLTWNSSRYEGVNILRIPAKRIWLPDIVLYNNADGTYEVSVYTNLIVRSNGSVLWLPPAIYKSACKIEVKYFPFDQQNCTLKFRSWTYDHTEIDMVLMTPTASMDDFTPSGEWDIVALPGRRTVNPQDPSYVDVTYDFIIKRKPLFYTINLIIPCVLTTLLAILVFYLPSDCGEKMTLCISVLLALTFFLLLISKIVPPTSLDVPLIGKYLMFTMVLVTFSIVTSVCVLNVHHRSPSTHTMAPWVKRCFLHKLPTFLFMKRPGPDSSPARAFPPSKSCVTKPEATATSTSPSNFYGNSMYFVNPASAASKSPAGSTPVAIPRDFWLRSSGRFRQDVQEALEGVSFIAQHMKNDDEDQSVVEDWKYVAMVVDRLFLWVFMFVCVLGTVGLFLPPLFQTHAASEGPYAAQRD
compound,measurement,setting,value
"CC(NC(C)(C)C)C(=O)c1cccc(Cl)c1 (stereo not shown) [bupropion, bupropion hydrochloride]",nH (Hill coefficient),[1]; desensitized state [in the presence of (−)-nicotine],0.75 ± 0.08
same,nH (Hill coefficient),[1]; resting state [no agonist],0.72 ± 0.05
12-methoxyibogamine [(−)-ibogaine],AChR subtypes inhibited in voltage-clamp recordings,α3β4 and α4β2 AChRs,inhibits both α3β4 and α4β2 subtypes
"CCC1=C[C@@H]2CN3CCc4c([nH]c5ccccc45)[C@@](C(=O)OC)(C2)[C@@H]13 [(+)-Catharanthine, (+)-3,4-didehydrocoronaridine]",nH (Hill coefficient),hα4β2 AChR,1.48 ± 0.25
same,hα4β2/hα3β4 IC50 ratio (selectivity),hα4β2 AChR,18.5 x-fold
same,hα4β2/hα3β4 IC50 ratio (selectivity),hα4β2 AChR; listed as (+)-catharanthine,18 x-fold
same,nH (Hill coefficient),hα7 AChR; [4],1.43 ± 0.20
same,hα7/hα3β4 IC50 ratio (selectivity),hα7 AChR,32.0 x-fold
same,hα7/hα3β4 IC50 ratio (selectivity),hα7 AChR; listed as (+)-catharanthine,32 x-fold
same,Reversibility of inhibition of ACh-evoked currents after washing,[2],reversible inhibition
same,IC50,[2],27 ± 4 µM
same,Selectivity for hα3β4 over α1β1γδ AChRs,α1β1γδ AChR,29 fold
same,IC50,hα3β4 AChR,0.68 ± 0.1 µM
"CNCC[C@H]1CC2CN3CCc4c([nH]c5ccccc45)[C@](C(=O)OC)(C2)[C@H]13 (racemic) [(±)-18-MAC, (±)-18-Methylaminocoronaridine]",nH (Hill coefficient),hα4β2 AChR,1.40 ± 0.14
same,hα4β2/hα3β4 IC50 ratio (selectivity),hα4β2 AChR,7.9 x-fold
same,IC50,hα4β2 AChR,20.7 ± 3 µM
same,IC50 (inhibitory potency),"hα7 AChR; GH3-hα7 cells, 5 min pre-incubation, 1.0 μM (±)-epibatidine",No effect
"Clc1ccc(C2CC3CCC2N3)cn1 (racemic) [(±)-epibatidine, (±)-Epibatidine, reference compound]",EC50,"hα7 AChR; read-out: EC50 (activation potency), agonist-induced Ca2+ influx, GH3-hα7 cells, n = 25",0.026 ± 0.004 µM
(±)-18-hydroxycoronaridine [(±)-18-HC],nH (Hill coefficient),hα4β2 AChR,1.27 ± 0.06
same,hα4β2/hα3β4 IC50 ratio (selectivity),hα4β2 AChR,8.8 x-fold
same,IC50,hα4β2 AChR,24.8 ± 1.2 µM
same,nH (Hill coefficient),hα7 AChR,1.64 ± 0.20
same,hα7/hα3β4 IC50 ratio (selectivity),hα7 AChR,26.1 x-fold
"COCCC1CC2CN3CCc4c([nH]c5ccccc45)C(C(=O)OC)(C2)C13.Cl (racemic) [(±)-18-MC, (±)-18-Methoxycoronaridine hydrochloride]",nH (Hill coefficient),hα4β2 AChR,1.85 ± 0.17
same,hα4β2/hα3β4 IC50 ratio (selectivity),hα4β2 AChR,4 x-fold and 4.3 x-fold
same,nH (Hill coefficient),hα7 AChR; [4],2.21 ± 0.50
same,hα7/hα3β4 IC50 ratio (selectivity),hα7 AChR,23.6 x-fold
same,Reversibility of inhibition of ACh-evoked currents after washing,[2],reversible inhibition
same,IC50,[2],28 ± 6 µM
same,IC50,hα3β4 AChR,1.47 ± 0.21 µM
same,half-life (metabolism to 18-HC),[3],~1.67 h

# — article PMC5903430 (The international journal of biochemistry & cell biology, 2017)
